Results gathered from unrelated publications.

SMILES	host	medium	route	dose	setting	Tmax [min]
COCC(=O)N1CCc2[nH]c3c(Cl)c(Cl)ccc3c2[C@@H]1C	C57BL/6 mouse	blood	intravenous	1 mg/kg	–	5
NCc1cc2c(cc1F)C(=O)N(C1CCC(=O)NC1=O)C2 (stereo not drawn)	male CD-1 mouse	plasma	oral	10 mg/kg	–	48
Cc1ccc(CCC(=O)Nc2nnc(S(N)(=O)=O)s2)cc1	male BALB/c mouse	plasma	oral	20 mg/kg	–	10
Cc1ccc(OCC(=O)N[C@@H](Cc2c[nH]c3ccccc23)C(=O)OC(C)C)cc1	male Sprague-Dawley mouse	plasma	oral	20 mg/kg	–	72
COC1=CC(c2ccc[nH]2)=N/C1=C\c1cc(Cc2ccc(OC(F)(F)F)cc2)c(C)[nH]1.Cl	male CD-1 mouse	liver	oral	40 mg/kg	single dose	1440
Cc1[nH]c(C)c(S(=O)(=O)Nc2ccc(C(F)(F)F)c(Cl)c2)c1C(=O)N1CCC(F)(F)C1	male CD-1 mouse	plasma	intraperitoneal	40 mg/kg	–	60
Cc1ccc(N(c2ccc(NC(=O)CN(C)c3ccccc3N3CCCC3=O)cc2)C(C)C)cc1	male CD-1 mouse	plasma	oral	20 mg/kg	–	40.2
NCc1ccc(-c2nn(Cc3ccccc3)c3ccccc23)o1	male CD-1 mouse	plasma	intraperitoneal	30 mg/kg	–	30
OCc1nc2ccc(NCc3ccc(C(F)(F)F)cc3)cc2[nH]1	male BALB/c mouse	plasma	intravenous	1 mg/kg	–	15
OCc1ccc(-c2nn(Cc3ccccc3)c3ccccc23)o1	male CD-1 mouse	plasma	oral	10 mg/kg	–	15
COC1=CC(c2ccc[nH]2)=N/C1=C\c1[nH]c(Cc2ccc(OC(F)(F)F)cc2)cc1Cc1ccc(OC(F)(F)F)cc1	male CD-1 mouse	plasma	oral	40 mg/kg	single dose	240
CCOC(=O)c1c(NC(=O)CNC(C)C)sc2c1CCCCC2	male mouse	plasma	intraperitoneal	5 mg/kg	single dose	11.6
CCn1c(=O)c(-c2cc(NC(=O)Nc3ccccc3)c(F)cc2Br)cc2cnc(NC)cc21	male mouse	plasma	oral	15 mg/kg	single dose	60
CN(C)C(=O)c1cc2cnc(Nc3ccc(-c4ccc5c(=O)cc(N6CCOCC6)oc5c4)cc3)nc2n1C1CCCC1	BALB/c mouse	plasma	oral	20 mg/kg	–	24
NCc1ccc(-c2nn(Cc3ccncc3)c3ccccc23)o1	male CD-1 mouse	plasma	oral	10 mg/kg	–	30
